ChEMBL document CHEMBL1135437, “Novel, non-acylguanidine-type Na(+)/H(+) exchanger inhibitors: synthesis and pharmacology of 5-tetrahydroquinolinylidene aminoguanidine derivatives” (J Med Chem, 2002)

Columns and labels:
Rattus norvegicus [1] = experiment: In vivo inhibitory effect on the myocardial infarct size of ischemia-reperfusion injury model of rat administered intravenously 5 min before occlusion; type: functional, Myocardium
Summary of the method: (§1)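 Male Wistar rats (11–12 weeks), anesthetized; left coronary artery occluded 1 h, then reperfused 24 h. Dose 0.1 or 0.3 mg/kg iv, 5 min before occlusion. Area at risk stained with 1% Evans blue; six left-ventricle slices stained with 1% TTC, 37 °C, 10 min. Infarct size expressed as % of area at risk by weight. n = 5–7.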

[2] = In vitro inhibition against Na+/H+ exchanger(NHE) by measuring its ability to inhibit the acid induced swelling in human platelets by 50%; type: functional
Summary of the method: (§2)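 Platelet-rich plasma from forearm-vein blood of normal adult men, adjusted to 10 × 10^4/µL. Compound in DMSO added 3 min before sodium propionate buffer (135 mM, pH 6.7, 37 °C), final DMSO 1%. Light transmission at 550 nm recorded; maximum upstroke velocity in the first minute used. 100% inhibition defined by vehicle vs HOE-642 (10^-5 M). IC50 = 50% inhibition of swelling; triplicate experiments.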

[3] = In vitro inhibition of acid induced swelling in rat platelets by 50% as a measure of NHE inhibition; type: functional
Summary of the method: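 Platelet-rich plasma from male Wistar rats (13–15 weeks), diluted in saline to 40 × 10^4/µL. Compound in DMSO added 3 min before sodium propionate buffer (135 mM, pH 6.7, 37 °C), final DMSO 1%. Swelling read as the change in 550 nm light transmission 1 min later, corrected with platelet-poor plasma. 100% inhibition defined by vehicle vs HOE-642 (10^-5 M). IC50 from triplicate experiments.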

[4] = in vitro inhibition against NHE to inhibit the acid induced swelling in human platelets by 50%; type: functional; summary of the method: as §2
Rattus norvegicus [5] = experiment: In vivo inhibitory effect on the Myocardial Infarct size of Ischemia-Reperfusion Injury model of rat. Administered intravenously […].; type: functional, Myocardium; details: in the assay text read “5 min before” for “2 hr before”
Rattus norvegicus [6] = experiment: In vivo inhibitory effect on the myocardial infarct size of ischemia-reperfusion injury model of rat. Administered intravenously 5 min before occlusion.; type: functional, Myocardium; summary of the method: as §1
Rattus norvegicus [7] = experiment: In vivo inhibitory effect on the Myocardial Infarct size of Ischemia-Reperfusion Injury model of rat. Administered intravenously 5 min before occlusion.; type: functional, Myocardium; summary of the method: as §1

Compound	IC50 [4] [nM]	Inhibition [3] [%]	also measured
CC(C)c1ccc(C(=O)N=C(N)N)cc1S(C)(=O)=O [CARIPORIDE]	–	–	Inhibition (Rattus norvegicus [1]): 28%; IC50 [2]: 210 nM
Cc1ccnc2c1/C(=N/N=C(N)N)CC(c1c(Cl)cccc1Cl)C2.Cl.Cl (stereo unspecified)	–	23	–
Cc1ccnc2c1/C(=N/N=C(N)N)CC(c1ccccn1)C2.Cl.Cl (stereo unspecified)	–	23	–
CS(=O)(=O)O.CS(=O)(=O)O.Cc1ccnc2c1/C(=N/N=C(N)N)C[C@H](c1ccccc1Cl)C2	9	–	Inhibition (Rattus norvegicus [6]): 44%
Cc1ccnc2c1/C(=N/N=C(N)N)CC(c1ccncc1)C2.Cl.Cl (stereo unspecified)	–	25	–

Further lines, with some results ahead:

IC50 [4] [nM]	Compound	Inhibition [3] [%]	also measured
13	CS(=O)(=O)O.CS(=O)(=O)O.Cc1ccc(F)cc1[C@H]1C/C(=N\N=C(N)N)c2c(C)ccnc2C1	–	Inhibition (Rattus norvegicus [5]): 33%
7	CS(=O)(=O)O.CS(=O)(=O)O.Cc1ccnc2c1/C(=N/N=C(N)N)C[C@H](c1cc(Cl)sc1Cl)C2	–	Inhibition (Rattus norvegicus [7]): 43%
